Compound activity as filed in PubChem.
Yeast lifespan up: yeast lifespan extension. hit rate 0.68% among 130,000. S. cerevisiae growth with nicotinamide, OD615; deaD strain in restrictive glucose medium. inhibition of the nicotinamide effect, % at 10 µM;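 active = inhibition above a set limit, placed 3 SD over the median of all compounds, cut at about 26% in these data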
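Measured by: optical density (absorbance) at 615 nm; System: modified budding yeast, DeaD strain; Medium: restrictive CSMM-D dextrose medium; Timing: 4 h preincubation then 48 h treatment at 30 °C.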
Yeast growth inh: reduces growth of yeast BB579 in restrictive medium. S. cerevisiae BB579 growth, OD615, 48 h. inhibition, % at 10 µM. hit rate 0.51% among 140,000. AID 804;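 active = inhibition above a set limit, 3 SD over the mean compound inhibition, cut at about 44% in these data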
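System: Saccharomyces cerevisiae DeaD strain BB579, replicative lifespan model yeast. Buffer or medium: restrictive glucose-based CSMM-D medium. Doses: one dose, 10 µM compound with 0.25% DMSO. Timing: 4 h preincubation and 48 h exposure at 30 °C. Detection: turbidity as optical density at 615 nm. Benchmarks: amphotericin B 10 µg/mL, positive.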
HMGR II inh: inhibitors of class II HMG-CoA reductase from Enterococcus faecalis. AID 1066. hit rate 0.41% among 190,000. inhibition, % at 10 µM. purified E. faecalis HMGR, NADPH absorbance 340 nm kinetic;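 active = inhibition above a set limit, the median over all tested compounds plus 3 SD, cut at about 9.5% in these data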;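 also: enzyme runs in reverse so mevalonate oxidation gives rising NADPH absorbance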
INS promoter inh: TRM-6 insulin promoter activity inhibition; TRM-6 cells, insulin promoter-eGFP reporter, imaging; reporter expression induced with tamoxifen; inhibition, % at 2 µM; hit rate 0.9% among 130,000; AID 1273;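 active = inhibition above the mean plus 3 SD, with well images judged a real hit on visual review, cut at about 60% in these data, passing the limit was not always enough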
RAM network inh: yeast RAM network inhibition; hit rate 1.8% among 190,000; S. cerevisiae dse1pr::URA3 reporter, 5-FOA growth OD615, 2 d; analog-sensitive cbk1-as2 kinase mutant strain; inhibition, % at 50 µM; AID 868;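 active = inhibition above a set limit, 3 SD over mean compound inhibition, cut at about 8.4% in these data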;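 also: inhibition rescues growth on 5-FOA so higher OD means more RAM inhibition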
RAM efflux-def: restores 5-FOA growth of efflux-deficient yeast. 1,200 tested, under 10 active. S. cerevisiae efflux-deficient reporter strain, 5-FOA growth OD615, 2 days. max inhibition, %. shares compounds with RAM network inh; call rule not given here
Numbers stand for hits. Hits are enriched below; roughly 3.7% of the tested compounds scored in any of these assays.

`O=C(c1cccnc1)c1cc2ccccc2[nH]1` gave Yeast lifespan up inactive, Yeast growth inh inactive, HMGR II inh inactive, INS promoter inh inactive and RAM network inh inactive.
`Cc1ccc(N2C(=O)NC(=O)/C(=C/c3ccc(-c4ccc(C(=O)O)c(Cl)c4)o3)C2=O)cc1` gave HMGR II inh inactive, INS promoter inh inactive and RAM network inh 11.
Screening CCCCCn1c(=O)c(C(=O)Nc2cnccn2)c(O)c2ccccc21 returned HMGR II inh inactive, RAM network inh 12 and RAM efflux-def inactive.
Screening CCN1C(=O)/C(=C/c2ccc3c(c2)CCN3CCCCl)C(=O)NC1=S returned Yeast lifespan up inactive, Yeast growth inh inactive, HMGR II inh inactive, INS promoter inh inactive, RAM network inh 16 and RAM efflux-def inactive.
Screening CCCCCn1c(=O)c(C(=O)Nc2nc(CC(=O)OCC)cs2)c(O)c2ccccc21 returned HMGR II inh inactive, INS promoter inh inactive, RAM network inh 25 and RAM efflux-def inactive.
Screening COC(=O)c1ccc(NC(=O)CSc2nc3ccc(N4C(=O)C5C6C=CC(C6)C5C4=O)cc3s2)cc1 (stereo not given) returned Yeast lifespan up inactive, Yeast growth inh inactive, HMGR II inh inactive and RAM network inh inactive.
`CCOP(=O)(OCC)C(Nc1cccc(C(F)(F)F)c1)c1ccc(Br)cc1` (stereo not given) gave Yeast lifespan up inactive, Yeast growth inh inactive, HMGR II inh inactive, INS promoter inh inactive, RAM network inh 12 and RAM efflux-def inactive.
Fc1ccc(C2=CCN(C(c3cccs3)c3nnnn3CCc3ccccc3)CC2)cc1 (stereo not given) was read as Yeast lifespan up inactive, Yeast growth inh inactive, HMGR II inh inactive, INS promoter inh inactive and RAM network inh 10.
`CN(C)c1ccc(/C=C/C=C2/C(=O)NC(=O)N(c3ccccc3)C2=O)cc1` gave HMGR II inh inactive, RAM network inh 26 and RAM efflux-def inactive.
Screening Cc1cc(C)nc(-n2c(C)nc3cc(Cl)ccc3c2=O)c1 returned Yeast lifespan up inactive, Yeast growth inh inactive, HMGR II inh inactive, INS promoter inh inactive and RAM network inh inactive.
`CCOC(=O)c1c(C)n(Cc2ccco2)c2c1cc(O)c1ccccc12` gave Yeast lifespan up inactive, Yeast growth inh inactive, HMGR II inh inactive, INS promoter inh inactive and RAM network inh inactive.
Screening Cc1cc(C=O)c(C)n1C(C)C returned HMGR II inh inactive, INS promoter inh inactive and RAM network inh inactive.
`CC(=O)Nc1ccc(OCCF)cc1` gave HMGR II inh inactive, INS promoter inh inactive and RAM network inh inactive.
Screening Cn1cc(NC(=O)CCl)cn1 returned HMGR II inh inactive and RAM network inh inactive.
CC1(C)CSC(=NCc2ccccc2)N1 was read as HMGR II inh inactive and RAM network inh inactive.
CCC(C)(C)n1nnnc1C(c1cccs1)N1CC=C(c2ccc(F)cc2)CC1 (stereo not given) was read as Yeast lifespan up inactive, Yeast growth inh inactive, HMGR II inh inactive, INS promoter inh inactive and RAM network inh inactive.
For CCCCN1C(=O)/C(=C/c2ccc(N3CCCCCC3)cc2)C(=O)NC1=S the results were Yeast lifespan up inactive, Yeast growth inh inactive, HMGR II inh inactive and RAM network inh inactive.
CC1CCc2c(sc3nc(CSc4n[nH]c(N)n4)[nH]c(=O)c23)C1 (stereo not given) was read as Yeast lifespan up inactive, Yeast growth inh inactive, HMGR II inh inactive, INS promoter inh inactive, RAM network inh 12 and RAM efflux-def inactive.
For O=[N+]([O-])/C=C/c1c(OCc2ccccc2)ccc2ccccc12 the results were Yeast lifespan up inactive, Yeast growth inh inactive, HMGR II inh inactive, INS promoter inh inactive, RAM network inh 13 and RAM efflux-def inactive.
Cc1ccc(/C=C/C2=NN(Cc3ccc(Cl)c(Cl)c3)C(=O)CC2)cc1 was read as Yeast lifespan up inactive, Yeast growth inh inactive, HMGR II inh inactive, RAM network inh 12 and RAM efflux-def inactive.
Screening CC(C)[C@H](CN(N=O)[C@@H](Cc1ccccc1)CN(C)N=O)N(CCc1ccccc1)N=O returned HMGR II inh inactive, RAM network inh 13 and RAM efflux-def inactive.
For CCOCCSc1nc2c(c(-c3cccs3)c1C#N)CC/C2=C/c1cccs1 the results were Yeast lifespan up inactive, Yeast growth inh inactive, HMGR II inh inactive, INS promoter inh inactive, RAM network inh 12 and RAM efflux-def inactive.
